Laboratory results published in PubChem BioAssay AID504383 (The Scripps Research Institute Molecular Screening Center, 2011).
About 1,200 (48%) of roughly 2,500 compounds were called active.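 Rule for the calls: active = mean activation above the low control average plus 3 SD, as set in the primary screen (cut at about 12% in these data); inactive = the rest.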 The set was probably picked from earlier hits. The list shows a part of the results.

What follows are molecules tested against Troponin I, cardiac muscle (Homo sapiens) + Troponin T, cardiac muscle (Homo sapiens) + Troponin C, slow skeletal and cardiac muscles (Homo sapiens) (UniProt P19429+P45379+P63316) (assay: cardiac RTF calcium sensitivity activators, confirmation, biochemical, IANBD-TnC fluorescence, triplicate (AID 504383;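 note: 0% = DMSO at 0.472 mM calcium and 100% = DMSO at 2.9 mM calcium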)). Conditions: IANBD-labeled cardiac RTF, Ca2+ sensitivity fluorescence; at 7.2 µM; stronger effect = higher value; scaled from EC20 to saturating calcium; tested at EC20 calcium, 0.472 mM.
In short: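 System: Labelled thin filament complex | Technique: Filament fluorescence intensity | Benchmarks: Low control EC20 calcium, high control EC100 calcium | Timing: 15 min at 25 °C | Compound dosing: One dose, 7.2 µM nominal | Probe or stimulus: Ca2+ 0.472 mM, EC20 level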
In the case of `Cc1ccc(-c2ccc(CO)o2)cc1N`, the activation is reported as 92.6% (active).
`O=C(COc1ccccc1)NC(=S)Nc1cccc(NC(=O)c2ccccc2Cl)c1` was tested, and the activation was 7.06% (inactive).
With `CCOC(=O)c1c(C#N)c(SCC(=O)Nc2ccc(OC)cc2)nc2c1CN(CC)CC2` the activation was 78.6% (active).
`CSC(=NCc1ccco1)NC#N` was tested, and the activation was 5.56% (inactive).
For `COc1ccc(NC(=O)Nc2cccnc2)c(OC)c1`, the activation was 5.8% (inactive).
With `CC(=O)Nc1sc2c(c1-c1nc3ccccc3s1)CCN(C(C)C)C2` the activation was 10.5% (inactive).
`Cc1noc(C)c1NC(=O)N(C)C[C@H]1Oc2c(NS(=O)(=O)c3cccs3)cccc2C(=O)N([C@H](C)CO)C[C@@H]1C` was tested, and the activation was 4.83% (inactive).
`COc1ccc(CCNC(=O)COC(=O)c2cc(=O)[nH]c3ccccc23)cc1` was tested, and the activation was 93% (active).
`CCc1ccc(C2C(C#N)=C(N)SC(N)=C2C#N)s1` was tested, and the activation was 9.19% (inactive).
With `CCN1/C(=C/c2ccc3cc(C)cc(C)c3[n+]2CC)Sc2cc(C)ccc21` the activation was 14.7% (active).
`Cn1cccc1/C=C1\SC(=S)N(NC(=O)c2ccccc2)C1=O` was tested, and the activation was 54.2% (active).
With `COc1ccc(OCC(=O)OCCNC(=O)c2cccnc2)cc1` the activation was 5.53% (inactive).
With `O=C(O)CN1C(=O)/C(=C\c2cn(CC(=O)N3CCOCC3)c3ccccc23)SC1=S` the activation was 16.6% (active).
With `CCOCCn1c(CN2CCN(CC)CC2)nc2c1c(=O)n(C)c(=O)n2C` the activation was 66% (active).
With `O=C(/C=C/c1ccccc1[N+](=O)[O-])Nc1cccnc1` the activation was 5.57% (inactive).
For `NC(=O)C1CCN(C(=O)c2ccc(-c3ccccc3)cc2)CC1`, the activation was 64.1% (active).
With `CCN(CC)c1ccc(/C=C/c2cccc[n+]2C)c(OC)c1` the activation was 63.4% (active).
In the case of `COc1ccc(-c2onc3ccc(C(C)=O)cc23)cc1`, the activation is reported as 18% (active).
With `Cc1c(O)c(=O)c2ccccc2n1C` the activation was 16.4% (active).
With `CN(N=Nc1ccc([N+](=O)[O-])cc1)c1ccccc1` the activation was 36.2% (active).
With `CCN=C(NC#N)SCc1c(F)cccc1Cl` the activation was 11.4% (inactive).
With `COc1cc2c(cc1OC)-c1cc3ccc4c(c3c[n+]1CC2)OCO4` the activation was 15.6% (active).
`CN1/C(=C\C(=O)c2ccco2)C(C)(C)c2ccccc21` was tested, and the activation was 7.09% (inactive).
In the case of `Cc1ccc(NC(=O)CN(C)c2ccc(S(=O)(=O)N3CCCC3)cn2)cc1`, the activation is reported as 94.3% (active).
For `CCOc1ccc(N(C(=O)CNC(=O)c2ccco2)C(C(=O)NC2CCCC2)c2ccncc2)cc1` (stereo not drawn), the activation was 9.24% (inactive).
For `CCN(CC)c1ccc2oc(=O)c(C)nc2c1`, the activation was 364% (active).
For `CC(=O)Nc1sc2c(c1-c1nc3ccccc3s1)CN(C(C)C)CC2`, the activation was 3.29% (inactive).
In the case of `CCN1C(=O)[C@@H]2Cc3c([nH]c4ccccc34)C(c3ccc(OC)cc3)N2C1=S` (stereo partly drawn), the activation is reported as 6.48% (inactive).
In the case of `CCCCN=C1N/C(=C\c2ccco2)C(=O)N1c1ccccc1`, the activation is reported as 370% (active).
With `CCN1CC=C2C(C#N)=C(N)C(C#N)(C#N)[C@H](c3ccoc3)[C@H]2C1` the activation was -0.65% (inactive).
For `CCN(CC)c1ccc(C=Nc2cc(C)ccc2C)c(O)c1`, the activation was 15.7% (active).
In the case of `O=C(c1cnc2ccccc2n1)N1CCN(c2ccc(C(F)(F)F)cn2)CC1`, the activation is reported as 32.8% (active).
In the case of `CCN(CC)C(=O)C(=O)c1c(-c2ccccc2)[nH]c2ccccc12`, the activation is reported as 20.5% (active).
For `CCCN1C=CC(=CC=C(C#N)C#N)C=C1`, the activation was 28% (active).
`CC1=NN(C(=O)c2ccc(Cn3ccc([N+](=O)[O-])n3)cc2)C(O)(C(F)(F)F)C1` (stereo not drawn) was tested, and the activation was 18.8% (active).
For `CCOC(=O)C1C(=O)NC(SCC(N)=O)=C(C#N)C1c1ccccc1OCC` (stereo not drawn), the activation was 2.57% (inactive).
`Cc1ccc(N2C3=C(C(=O)CC(C)(C)C3)C(c3cn(C)nc3C)C3=C2CC(C)(C)CC3=O)cc1` was tested, and the activation was 35.1% (active).
In the case of `Cc1ccc(NC(=O)COC(=O)c2csc3c2CCC(C)C3)cc1S(=O)(=O)N1CCCCC1` (stereo not drawn), the activation is reported as 3.56% (inactive).
With `O=C(Nc1nc2c(s1)CN(Cc1ccccc1)CC2)c1cccc(S(=O)(=O)N2CCc3ccccc32)c1` the activation was 5.41% (inactive).
`O=c1[nH]c2c(s1)C=Nc1ccccc1N2` was tested, and the activation was 2.27% (inactive).
In the case of `Cc1ccccc1C(=O)NC(=S)NC1CC1`, the activation is reported as 0.94% (inactive).
With `N#C/C(=C\c1ccc(N2CCOCC2)o1)c1nc2ccccc2[nH]1` the activation was 29.6% (active).
`Cc1ccc(C(=O)NN2C(=O)/C(=C/c3cn(C)c4ccccc34)SC2=S)cc1` was tested, and the activation was 19.4% (active).
For `CCOC(=O)/C(=C\c1c[nH]c2ccccc12)NC(C)=O`, the activation was 31.7% (active).
In the case of `COc1ccc2c(Cl)c(C(=O)N/N=C3\CCCC(=O)C3)sc2c1`, the activation is reported as 47.6% (active).
In the case of `O=C(NCc1ccccc1)C1=C[C@H](C2CC2)C[C@H](OCc2ccc(CO)cc2)O1`, the activation is reported as -0.14% (inactive).
For `N#Cc1cc(C(=O)c2ccccc2O)cn(-c2nccs2)c1=O`, the activation was 45.5% (active).
For `O=C(NC1CC1)c1cccc2c1C(=O)c1ccc(N3CCC(Cc4ccccc4)CC3)cc1S2(=O)=O`, the activation was 0.64% (inactive).
`O=C(NCCNC(=O)c1cccs1)c1ccco1` was tested, and the activation was 40.3% (active).
With `CCOP(=O)(OCC)/C(=N/OC(=O)c1ccc(OC)cc1)C(N)=O` the activation was 11.7% (active).
With `O=C(C1=C[C@@H](c2ccc(Br)cc2)C[C@@H](OCc2ccc(CO)cc2)O1)N1CCN(Cc2ccc3c(c2)OCO3)CC1` the activation was 4.22% (inactive).
`CCOc1ccc(C(C(=O)NC2CCCCC2)N(C(=O)Cc2cccs2)c2ccc(-n3cnnn3)c(OC)c2)cc1` (stereo not drawn) was tested, and the activation was 3.97% (inactive).
For `CCO[C@@H]1OC(C(=O)O)=C[C@H](c2coc3ccccc3c2=O)[C@H]1CCCO`, the activation was 9.42% (inactive).
With `Cc1ccc(S(=O)(=O)NC(C)(C)CN2CCC(Cc3ccccc3)CC2)cc1` the activation was 21.5% (active).
`Cc1ccc(N2C(=O)[C@@H]3[C@H](C2=O)C2CCCN2[C@@H]3C(=O)c2ccccc2)cc1` (stereo partly drawn) was tested, and the activation was 290% (active).
`CCOC(=O)c1c(NC(=O)CSc2nc3cc(Cl)ccc3c(=O)n2Cc2ccco2)sc(C(=O)N(C)C)c1C` was tested, and the activation was 9.02% (inactive).
`O=C1c2cccc3c(O)ccc(c23)C(=O)N1Cc1ccccc1` was tested, and the activation was 33.7% (active).
For `CS(=O)(=O)Nc1ccc(C2=NN(C(=O)CCCC(=O)O)C(c3cccs3)C2)cc1` (stereo not drawn), the activation was 61.2% (active).
`COc1ccc(NC(=O)CSc2nncc3ccccc23)cc1` was tested, and the activation was 1.45% (inactive).
With `COc1ccc(Nc2nc3ccc(C)cc3cc2C#N)c(OC)c1` the activation was 3.9% (inactive).
For `N#Cc1ccc(S(=O)(=O)NC2CCN(Cc3ccccc3)CC2)cc1`, the activation was 9.61% (inactive).
With `CCOc1ccccc1N(CC(=O)Nc1ccc(OC)c(OC)c1)S(=O)(=O)c1ccccc1` the activation was 5.99% (inactive).
With `C#Cc1ccc([C@@H]2C=C(C(=O)OCC=C)O[C@H](OCCCCO)C2)cc1` the activation was 9.72% (inactive).
With `COc1ccccc1-c1nnc(SCC(=O)Nc2ccc3[nH]c(=O)[nH]c3c2)n1N` the activation was 6.5% (inactive).
With `CC(=O)Nc1ccc(N=Cc2nc(-c3ccc(C)cc3)oc2O)cc1` the activation was 33.1% (active).
With `Cc1ccc(NS(=O)(=O)c2ccc(C(=O)N3CCN(c4ncccn4)CC3)cc2)cc1` the activation was 3.55% (inactive).
With `COc1ccc(-c2noc(CCC(=O)NCCc3ccccc3)n2)cc1` the activation was 10.9% (inactive).
With `COCCN(C(=S)Nc1cccc(OC)c1)C1CCN(C(C)=O)CC1` the activation was 12.8% (active).
In the case of `CC(C)(C)C(=O)c1sc2nc(-c3cccs3)cc(C(F)(F)F)c2c1N`, the activation is reported as 12.4% (active).
In the case of `CCOC(=O)/C(C#N)=C/c1ccc(N2CCN(Cc3ccccc3)CC2)cc1`, the activation is reported as 285% (active).
`O=C1/C(=C/c2cccc(F)c2)Oc2cc(O)ccc21` was tested, and the activation was 5.33% (inactive).
`Oc1sc(C=Nc2ccccc2)c2ccccc12` was tested, and the activation was 12.9% (active).
In the case of `Cc1cc2nc3c(=O)n(CCc4ccccc4)c(=O)[nH]c3nc2cc1N`, the activation is reported as 17.3% (active).
`O=C(NCCc1ccccc1)C1CCN(c2ncccn2)CC1` was tested, and the activation was 2.88% (inactive).
`CC(C)c1ccc(OCC(=O)NC(Cc2c[nH]c3ccccc23)C(=O)O)cc1` (stereo not drawn) was tested, and the activation was 4.54% (inactive).
In the case of `Cc1cccc(N2C(=O)c3cccc4c(N(C)CCO)ccc(c34)C2=O)c1`, the activation is reported as 6.7% (inactive).
With `COc1cccc2c1C(=O)c1c(O)c3c(c(O)c1C2=O)C[C@](O)(C(C)=O)C[C@H]3O[C@@H]1C[C@@H](N)[C@@H](O)[C@@H](C)O1` the activation was 4.79% (inactive).
`O=C1NCCCCC1NS(=O)(=O)c1cccc(C(F)(F)F)c1` (stereo not drawn) was tested, and the activation was 7.86% (inactive).
`CCc1ccccc1NC(=O)COc1ccc2c(=O)c(Oc3cc(C)ccc3C)coc2c1` was tested, and the activation was 2310% (active).
In the case of `CN(C)/C=C1\SC(=S)N(c2ccc(Br)cc2)C1=O`, the activation is reported as 75.9% (active).
`O=C(Oc1cc2oc(=O)c3c(c2cc1Cl)CCCC3)c1cccs1` was tested, and the activation was 1.37% (inactive).
In the case of `CCCCNC(=O)COC(=O)c1c2c(nc3ccccc13)/C(=C\c1cccs1)CC2`, the activation is reported as 6.15% (inactive).
For `CC(=O)Nc1sc(/C(C#N)=C/c2ccc(Cl)c(Cl)c2)nc1-c1ccc(C)cc1`, the activation was -3.28% (inactive).
`Cc1cccc(N2CCN(C(=O)Cn3nc(Cc4ccncc4)c4ccccc4c3=O)CC2)c1C` was tested, and the activation was 25.3% (active).
`COc1cc(C(=O)Oc2ccccc2/C=N/NC(=O)c2ccc(Cl)cc2)cc(OC)c1OC` was tested, and the activation was 61.8% (active).
`CN1CCN(/N=C/c2ccc(OCc3ccccc3)cc2)CC1` was tested, and the activation was 309% (active).
For `O=C(Nc1cc2c3c(c1)CC(=O)N3CCC2)C1CC1`, the activation was 10.7% (inactive).
`CC1=CC(=C(C#N)c2nc3ccccc3s2)C=C(C)N1c1ccc(F)cc1` was tested, and the activation was 74.2% (active).
With `Cc1cc2cc(C=C(C#N)C#N)c(Cl)nc2cc1C` the activation was 1.28% (inactive).
For `COc1cccc(/C=N/Nc2nnc(C)n2N)c1O`, the activation was 5.74% (inactive).
`CC(=O)/C(C=Nc1noc(C)c1Br)=C(\C)O` was tested, and the activation was 50.2% (active).
In the case of `COc1cc(OC)c(OC)cc1/C=C1\Oc2cc(OCC(=O)N3Cc4ccccc4C[C@H]3C(=O)O)ccc2C1=O`, the activation is reported as 7.71% (inactive).
With `O=C(NCc1ccco1)C1CCC(N2C(=O)C3C4CCC(C4)C3C2=O)CC1` (stereo not drawn) the activation was 6.57% (inactive).
For `COc1ccc(/C=C2\SC(=S)N(CCCC(=O)Nc3ccccn3)C2=O)cc1OC`, the activation was 9.09% (inactive).
In the case of `O=C(NCC(=O)N(Cc1cccs1)C(C(=O)NC1CCCCC1)c1ccncc1)c1ccco1` (stereo not drawn), the activation is reported as 3.25% (inactive).
In the case of `CCCCNc1c2c3c(cccc3n(C)c1=O)C(=O)c1ccccc1-2`, the activation is reported as 2.63% (inactive).
In the case of `c1ccc(-n2ncc(-c3nn[nH]n3)n2)cc1`, the activation is reported as 163% (active).
For `Cc1oc(-c2cc3c(cc2Cl)OCO3)nc1CN1CCCC(C(=O)N2CCOCC2)C1` (stereo not drawn), the activation was 447% (active).
